The text below walks through data of ChEMBL document CHEMBL1129428 (J Med Chem, 1996).

Series [1] relates to Rattus norvegicus. As to the kind of experiment: Compound was tested for anticonvulsant activity after Oral Administration into Rats by using MES screen test after 4h,dose 30 mg/kg; number of rats out of four which were protected. Type of series: functional. The method in brief: (§1)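 Rats received the compound orally. […] Rats were tested in the MES screen at 0.25, 0.5, 1, 2 and 4 h. Each value is the number of rats protected out of 4. The test followed NINDS procedures.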

Series [2] deals with Mus musculus. As to the kind of experiment: Anticonvulsant activity after intraperitoneal injection into mice by using MES screen test after 0.5 hr. Type of series: functional.
Series [3] relates to Rattus norvegicus. As to the kind of experiment: Compound was tested for anticonvulsant activity after Oral Administration into rat by using MES screen test after 1 hr. Type of series: functional. The procedure, abridged: (§2)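 Rats dosed orally, typically at 50 mg/kg first, then mostly 12.5 mg/kg (some compounds at 30 mg/kg), and tested by maximal electroshock. Four rats per compound, scored at 0.25, 0.5, 1, 2 and 4 h as the number of rats protected out of 4.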

For series [4], the system named is Mus musculus. As to the kind of experiment: Anticonvulsant activity after intraperitoneal injection into mice measured in a maximal electroshock scree (MES) screen. Type of series: functional. On the technique in general: Protection in the maximal electroshock model is a classic sign of anticonvulsant action.
Series [5] concerns Rattus norvegicus. As to the kind of experiment: Compound was tested for anticonvulsant activity after Oral Administration into Rats by using MES screen test after 2h,dose 30 mg/kg; number of rats out of four which were protected. Type of series: functional. The procedure, abridged:
as §1

The subject of series [6] is Mus musculus. As to the kind of experiment: Anticonvulsant activity after intraperitoneal injection into mice by using scPTZ screen after 0.5 hr. Type of series: functional.
Series [7] has as its system Rattus norvegicus. As to the kind of experiment: Compound was tested for anticonvulsant activity after Oral Administration into Rats by using MES screen test after 0.5h,dose 30 mg/kg; number of rats out of four which were protected. Type of series: functional. The procedure, abridged:
as §1

In series [8] the test system is Rattus norvegicus. As to the kind of experiment: Compound was tested for anticonvulsant activity after Oral Administration into Rats by using MES screen test after 1h,dose 30 mg/kg; number of rats out of four which were protected. Type of series: functional. The method in brief: as §1
Series [9] relates to Rattus norvegicus. As to the kind of experiment: Compound was tested for anticonvulsant activity after Oral Administration into Rats by using MES screen test after 0.25h,dose 30 mg/kg; No activity was demonstarted. Type of series: functional, organism-based. Also noted: dose 30 mg/kg. The method in brief: as §1
The test system of series [10] is Rattus norvegicus. As to the kind of experiment: Compound was tested for anticonvulsant activity after Oral Administration into Rats by using MES screen test after 1h,dose 12.5 mg/kg; number of rats out of four which were protected. Type of series: functional. The method in brief:
as §1

The test system of series [11] is Mus musculus. As to the kind of experiment: Toxicity after intraperitoneal injection into mice by using toxicity screen test after 0.5 hr. To be noted: in vivo, ip. Type of series: organism-based. The method in brief: (§3)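 Mice injected intraperitoneally at 30, 100 and 300 mg/kg and examined 0.5 and 4 h afterwards. Each entry is the minimum dose giving activity (MES protection, scPTZ protection, or rotorod failure for neurotoxicity) in half or more of the mice. Activity is called absent if nothing occurs at 300 mg/kg.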

A short description of series [12]: Protection index = TD50/ED50 (MES). Type of series: ADME, organism-based. The settings on record: rat, in vivo; read-out: PI.
For series [13], the system named is Mus musculus. As to the kind of experiment: Compound was tested for toxicity after intraperitoneal injection into mice by using toxicity screen test after 4 hr. Type of series: organism-based. To be noted: in vivo, ip. The method in brief:
as §3

For series [14], the system named is Rattus norvegicus. As to the kind of experiment: Anticonvulsant activity after oral administration into rats. Type of series: functional. Also noted: concentration or dose not given beside the values.
In series [15] the test system is Rattus norvegicus. As to the kind of experiment: Compound was tested for anticonvulsant activity after Oral Administration into Rats by using MES screen test after 0.25h,dose 12.5 mg/kg; No activity was demonstarted. Type of series: functional, organism-based. On the set-up: dose 12.5 mg/kg. The procedure, abridged:
as §1

Series [16] is described as follows: Compound was tested for toxicity after oral administration in rat by using neurotoxicity screen test after 0.25-24 hr. Type of series: organism-based. To be noted: in vivo. The method in brief: (§4)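 Rat neurotoxicity after oral dosing, observed at 0.25, 0.5, 1, 2, 4, 6, 8 and 24 h (8 h omitted for one compound).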
Series [17] concerns Rattus norvegicus. As to the kind of experiment: Compound was tested for anticonvulsant activity after Oral Administration into Rats by using MES screen test after 4h,dose 12.5 mg/kg; number of rats out of four which were protected. Type of series: functional. The procedure, abridged: as §1
Series [18] deals with Rattus norvegicus. As to the kind of experiment: Compound was tested for anticonvulsant activity after Oral Administration into Rats by using MES screen test after 2h,dose 12.5 mg/kg; number of rats out of four which were protected. Type of series: functional. The procedure, abridged:
as §1

For series [19], the system named is Mus musculus. As to the kind of experiment: Anticonvulsant activity after intraperitoneal injection into mice by using scPTZ screen test after 4 hr. Type of series: functional.
A short description of series [20]: Compound was tested for toxicity after intraperitoneal injection into mice by using neurotoxicity screen test after 4 hr. Type of series: organism-based. The settings on record: mouse, in vivo, ip. The procedure, abridged: as §3
Series [21] deals with Rattus norvegicus. As to the kind of experiment: Compound was tested for anticonvulsant activity after Oral Administration into Rats by using MES screen test after 0.5h,dose 12.5 mg/kg; No activity was demonstarted. Also noted: dose 12.5 mg/kg. Type of series: functional, organism-based. The procedure, abridged: as §1
Series [22] has as its system Mus musculus. As to the kind of experiment: Compound was tested for anticonvulsant activity after intraperitoneal injection into mice by using scPTZ screen test after 1 hr. Type of series: functional. To be noted: ip. The procedure, abridged:
(§5)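 Quantitative intraperitoneal mouse testing in the MES, scPTZ or rotorod neurotoxicity screens at the peak time given for each compound (0.25–2 h). ED50 or TD50 reported in mg/kg with 95% CI and slope (SE).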

Series [23] has as its system Rattus norvegicus. As to the kind of experiment: Compound was tested for anticonvulsant activity after Oral Administration into rat by using MES screen test after 2 hr. Type of series: functional. The procedure, abridged:
as §2

Series [24] has as its system Mus musculus. As to the kind of experiment: Compound was tested for anticonvulsant activity after intraperitoneal injection into mice by using MES screen test at 1 hr. To be noted: ip. Type of series: functional. The method in brief: as §5
Series [25] can be described thus: Compound was tested for toxicity after intraperitoneal injection into mice by using neurotoxicity screen test after 0.5 hr. The settings on record: mouse, in vivo, ip.
For series [26], the system named is Rattus norvegicus. As to the kind of experiment: Compound was tested for anticonvulsant activity after Oral Administration into Rats by using MES screen test after 1h,dose 12.50 mg/kg; number of rats out of four which were protected. Type of series: functional. The settings on record: dose 12.5 mg/kg. The method in brief:
as §1

The subject of series [27] is Rattus norvegicus. As to the kind of experiment: Compound was tested for anticonvulsant activity after Oral Administration into Rats by using MES screen test after 0.25h,dose 12.50 mg/kg; number of rats out of four which were protected. The settings on record: dose 12.5 mg/kg. Type of series: functional. The method in brief: as §1
A short description of series [28]: Compound was tested for toxicity after intraperitoneal injection into mice by using neurotoxicity screen test after 1 hr. Type of series: organism-based. The settings on record: mouse, in vivo, ip. The procedure, abridged:
as §5

The nature of series [29]: Compound was tested for toxicity after oral administration in rat by using neurotoxicity screen test after 2 hr. The settings on record: in vivo. Type of series: organism-based. The method in brief:
as §4

Series [30] relates to Mus musculus. As to the kind of experiment: Compound was tested for anticonvulsant activity after intraperitoneal injection into mice by using scPTZ screen test after 2 hr. Type of series: functional. To be noted: ip. The method in brief: as §5
Series [31] deals with Rattus norvegicus. As to the kind of experiment: Compound was tested for anticonvulsant activity after Oral Administration into Rats by using MES screen test after 4h,dose 12.50 mg/kg; number of rats out of four which were protected. Type of series: functional. The settings on record: dose 12.5 mg/kg. The procedure, abridged:
as §1

Series [32] deals with Mus musculus. As to the kind of experiment: Anticonvulsant activity after intraperitoneal injection into mice by using toxicity screen test after 0.5 hr. The settings on record: in vivo, ip. Type of series: organism-based.
Series [33] concerns Mus musculus. As to the kind of experiment: Compound was tested for anticonvulsant activity after intraperitoneal injection into mice by using MES screen test after 2 hr. Type of series: functional. The settings on record: ip. The procedure, abridged: as §5
Series [34] relates to Rattus norvegicus. As to the kind of experiment: Compound was tested for anticonvulsant activity after Oral Administration into Rats by using MES screen test after 0.5h,dose 12.50 mg/kg; number of rats out of four which were protected. Type of series: functional. The settings on record: dose 12.5 mg/kg. The method in brief:
as §1

Series [35] deals with Rattus norvegicus. As to the kind of experiment: Compound was tested for anticonvulsant activity after Oral Administration into rat by using MES screen test after 4 hr. Type of series: functional. The method in brief: as §2
For series [36], the system named is Rattus norvegicus. As to the kind of experiment: Compound was tested for anticonvulsant activity after Oral Administration into Rats by using MES screen test after 2h,dose 12.50 mg/kg; number of rats out of four which were protected. Type of series: functional. To be noted: dose 12.5 mg/kg. The method in brief:
as §1

What is called ED50 is the midpoint of the dose-response relation. As for `C/C(=N/NC(N)=O)c1ccc(Sc2ccccc2)cc1`, the Activity with Rattus norvegicus [1] is 4; in the series with Rattus norvegicus [5], 4; with Rattus norvegicus [7] it was 4; with Rattus norvegicus [8], 4; with Rattus norvegicus [9] it was “No activity”. Moreover, the Dose in the series with Mus musculus [2] worked out at 100 mg/kg; in the series with Mus musculus [4], 100 mg/kg; in the series on Mus musculus [6], 300 mg/kg. This compound yielded an ED50 in the series on Rattus norvegicus [3] of 16.6 mg/kg.
Usually TD50 stands for the dose at which the toxic effect under study appears in half of the subjects. For `Cc1cccc(Oc2ccc(/C=N/NC(N)=O)cc2)c1`, the Activity in the series on Rattus norvegicus [10] was 4; with Rattus norvegicus [14] it was 4; in the series on Rattus norvegicus [15], “No activity”; with Rattus norvegicus [17], 2; in the series with Rattus norvegicus [18], 3. Besides, the Dose was found to be 30 mg/kg with Mus musculus [2], 100 mg/kg in the series with Mus musculus [4], 100 mg/kg in the series with Mus musculus [11] and 300 mg/kg with Mus musculus [13]. This compound also had a median effective dose (ED50) in the series on Rattus norvegicus [3] of 3.07 mg/kg. In addition, the selectivity ratio in series [12] was more than 163. Besides, the TD50 in series [16] is more than 500 mg/kg.
Take `Cc1ccc(Sc2ccc(/C=N/NC(N)=O)cc2)cc1`: the Activity in the series with Rattus norvegicus [10] is 4; in the series with Rattus norvegicus [21], “No activity”; with Rattus norvegicus [15], “No activity”; with Rattus norvegicus [17], 4; in the series with Rattus norvegicus [18] it was 4. The Dose in the series with Mus musculus [2] stood at 30 mg/kg; in the series with Mus musculus [19], 100 mg/kg; in the series on Mus musculus [4], 30 mg/kg; in the series with Mus musculus [11], 300 mg/kg; in the series on Mus musculus [6], 100 mg/kg; in the series with Mus musculus [13], 100 mg/kg. In [20], this compound returned a TD50 at 4 h of 197 mg/kg. Further, the values for the median effective dose (ED50) in the series with Mus musculus [22], in the series with Rattus norvegicus [23] and with Mus musculus [24] were more than 300 mg/kg, 3.65 mg/kg and 9.46 mg/kg, respectively. This compound also gave a TD50 in series [16] of more than 500 mg/kg.
For `O=C1NC(=O)C(c2ccccc2)(c2ccccc2)N1` [PHENYTOIN], the Dose in the series with Mus musculus [2] was found to be 30 mg/kg; in the series with Mus musculus [4], 30 mg/kg; in the series on Mus musculus [11] it was 100 mg/kg; in the series with Mus musculus [13], 100 mg/kg. The compound also registered a TD50 at 0.5 h in [25] of 41.2 mg/kg. In the series with Mus musculus [22], this compound registered a 50% effective dose (ED50) of more than 50 mg/kg. In series [16], this compound gave a TD50 of more than 500 mg/kg.
Regarding `NC(=O)N/N=C/c1ccc(Oc2ccc(Cl)cc2F)cc1`, the Dose in the series with Mus musculus [2] was found to be 30 mg/kg; with Mus musculus [4], 30 mg/kg; in the series with Mus musculus [13], 30 mg/kg; in the series with Mus musculus [32] it was 100 mg/kg. The Activity turned out to be 4 in the series on Rattus norvegicus [26]; 2 in the series on Rattus norvegicus [27]; 4 in the series on Rattus norvegicus [31]; 4 in the series with Rattus norvegicus [34]; 4 in the series on Rattus norvegicus [36]. Also, the TD50 at 1 h in [28] was 36.3 mg/kg. In series [29], this compound gave a TD50 at 2 h of more than 90 mg/kg. Moreover, the values for the ED50 in the series on Mus musculus [30], with Mus musculus [33] and in the series with Rattus norvegicus [35] were more than 45 mg/kg, 3.31 mg/kg and 1.13 mg/kg, respectively.
